Drawing on ChEMBL document CHEMBL1135893, “Synthesis and mode of action of hydrophobic derivatives of the glycopeptide antibiotic eremomycin and des-(N-methyl-D-leucyl)eremomycin against glycopeptide-sensitive and -resistant bacteria” (J Med Chem, 2002), this text covers MIC for nine molecules.

Some results are limits rather than exact numbers.

The test system of experiment [1] is Enterococcus faecium. Description: Antibacterial activity evaluated as minimum inhibitory concentration against 569 Enterococcus faecium (GRE). In kind it is functional. The gist of the method:
(§1)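 Broth microdilution in Mueller Hinton broth per NCCLS procedure; repeat results usually identical, always within 2-fold. GISA strains 3797 (HIP-5836 New Jersey) and 3798 (HIP-5827 Michigan); 533 S. epidermidis and 602 S. haemolyticus are clinical isolates; vancomycin-resistant enterococci have confirmed genotype.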

The test system of experiment [2] is Enterococcus faecalis. Description: Antibacterial activity evaluated as minimum inhibitory concentration against 559 Enterococcus faecalis (GSE). Details: unit not given beside the values. In kind it is functional. The gist of the method:
as §1

For experiment [3], the system named is Enterococcus faecalis. Description: Antibacterial activity evaluated as minimum inhibitory concentration against 560 Enterococcus faecalis (GRE). In kind it is functional. The gist of the method:
as §1

Experiment [4] has as its system Enterococcus faecium. Description: Antibacterial activity evaluated as minimum inhibitory concentration against 568 Enterococcus faecium (GSE). In kind it is functional. Summed up:
as §1

Experiment [5] has as its system Staphylococcus aureus. Description: Antibacterial activity evaluated as minimum inhibitory concentration against 3797 Staphylococcus aureus (GISA). In kind it is functional. Details: unit not given beside the values. Summed up: as §1
Experiment [6] has as its system Staphylococcus aureus. The experiment can be described thus: Antibacterial activity evaluated as minimum inhibitory concentration against 3798 Staphylococcus aureus (GISA). In kind it is functional. Further details: unit not given beside the values. The gist of the method:
as §1

In experiment [7] the test system is Staphylococcus epidermidis. The experiment can be described thus: Antibacterial activity evaluated as minimum inhibitory concentration against 533 Staphylococcus epidermidis. In kind it is functional. Summed up:
as §1

Experiment [8] has as its system Staphylococcus haemolyticus. Description: Antibacterial activity evaluated as minimum inhibitory concentration against 602 Staphylococcus haemolyticus. Details: unit not given beside the values.

Consider `CN[C@H](CC(C)C)C(=O)N[C@H]1C(=O)N[C@@H](CC(N)=O)C(=O)N[C@H]2C(=O)N[C@H]3C(=O)N[C@H](C(=O)N[C@H](C(=O)O)c4cc(O)cc(O)c4-c4cc3ccc4O)[C@H](O[C@H]3C[C@@](C)(N)[C@@H](O)[C@@H](C)O3)c3cccc(c3)Oc3cc2cc(c3O[C@@H]2O[C@@H](CO)[C@H](O)[C@@H](O)[C@@H]2O[C@H]2C[C@@](C)(N)[C@@H](O)[C@@H](C)O2)Oc2ccc(cc2Cl)[C@H]1O`, for which the MIC in the experiment with Enterococcus faecium [1] was >128; against Enterococcus faecalis [2], 0.25; in the experiment with Enterococcus faecalis [3] it was >128; against Enterococcus faecium [4], 0.25; in the experiment with Staphylococcus aureus [5], 8; with Staphylococcus aureus [6], 8. Moreover, the MIC in experiment [7] and in experiment [8] was 0.25 throughout.

Consider `CCCCCCCCCCNCc1c(O)cc2c(c1O)-c1cc(ccc1O)[C@H]1NC(=O)[C@@H]3NC(=O)[C@H](CC(N)=O)NC(=O)[C@H](NC(=O)[C@@H](CC(C)C)NC)[C@H](O)c4ccc(c(Cl)c4)Oc4cc3cc(c4O[C@@H]3O[C@@H](CO)[C@H](O)[C@@H](O)[C@@H]3O[C@H]3C[C@@](C)(N)[C@@H](O)[C@@H](C)O3)Oc3cccc(c3)[C@@H](O[C@H]3C[C@@](C)(N)[C@@H](O)[C@@H](C)O3)[C@H](NC1=O)C(=O)N[C@@H]2C(=O)O`, for which the MIC came to 8 against Enterococcus faecium [1]; 0.5 against Enterococcus faecalis [2]; 8 with Enterococcus faecalis [3]; 0.5 in the experiment with Enterococcus faecium [4]; 2 against Staphylococcus aureus [5]; 2 against Staphylococcus aureus [6]. The MIC in experiment [7] and in experiment [8] was 0.25 throughout.

Regarding `C[C@H]1O[C@@H](O[C@@H]2[C@H](Oc3c4cc5cc3Oc3ccc(cc3Cl)[C@@H](O)[C@@H](N)C(=O)N[C@@H](CC(N)=O)C(=O)N[C@H]5C(=O)N[C@H]3C(=O)N[C@H](C(=O)N[C@H](C(=O)O)c5cc(O)cc(O)c5-c5cc3ccc5O)[C@H](O[C@H]3C[C@@](C)(N)[C@@H](O)[C@@H](C)O3)c3cccc(c3)O4)O[C@@H](CO)[C@H](O)[C@H]2O)C[C@@](C)(N)[C@H]1O`, the MIC was >128 in the experiment with Enterococcus faecium [1]; 16 against Enterococcus faecalis [2]; >128 against Enterococcus faecalis [3]; 16 against Enterococcus faecium [4]; 64 in the experiment on Staphylococcus aureus [5]; 64 against Staphylococcus aureus [6]. Also, the MIC in experiment [7] and in experiment [8] was 16 in each case.

Regarding `CCCCCCCCCCNC(=O)[C@H]1NC(=O)[C@H]2NC(=O)[C@H](NC(=O)[C@@H]3NC(=O)[C@H](CC(N)=O)NC(=O)[C@H](N)[C@H](O)c4ccc(c(Cl)c4)Oc4cc3cc(c4O[C@@H]3O[C@@H](CO)[C@H](O)[C@@H](O)[C@@H]3O[C@H]3C[C@@](C)(N)[C@@H](O)[C@@H](C)O3)Oc3cccc(c3)[C@H]2O[C@H]2C[C@@](C)(N)[C@@H](O)[C@@H](C)O2)c2ccc(O)c(c2)-c2c(O)cc(O)cc21`, the MIC in the experiment on Enterococcus faecium [1] is 2; against Enterococcus faecalis [2] it was 2; in the experiment with Enterococcus faecalis [3], 4; with Enterococcus faecium [4], 2; against Staphylococcus aureus [5], 4; against Staphylococcus aureus [6] it was 8. The MIC in experiment [7] turned out to be 0.5; in experiment [8] it was 1.

Regarding `C[C@H]1O[C@@H](O[C@@H]2[C@H](Oc3c4cc5cc3Oc3ccc(cc3Cl)[C@@H](O)[C@@H](N)C(=O)N[C@@H](CC(N)=O)C(=O)N[C@H]5C(=O)N[C@H]3C(=O)N[C@H](C(=O)N[C@H](C(=O)NCc5ccc(-c6ccc(Cl)cc6)cc5)c5cc(O)cc(O)c5-c5cc3ccc5O)[C@H](O[C@H]3C[C@@](C)(N)[C@@H](O)[C@@H](C)O3)c3cccc(c3)O4)O[C@@H](CO)[C@H](O)[C@H]2O)C[C@@](C)(N)[C@H]1O`, the MIC amounted to 2 against Enterococcus faecium [1]; 4 with Enterococcus faecalis [2]; 4 against Enterococcus faecalis [3]; 4 against Enterococcus faecium [4]; 8 against Staphylococcus aureus [5]; 8 in the experiment on Staphylococcus aureus [6]. Moreover, the MIC in experiment [7] and in experiment [8] was 4 throughout.

Take `CCCCCCCCCCN[C@]1(C)C[C@H](O[C@@H]2[C@H](Oc3c4cc5cc3Oc3ccc(cc3Cl)[C@@H](O)[C@@H](N)C(=O)N[C@@H](CC(N)=O)C(=O)N[C@H]5C(=O)N[C@H]3C(=O)N[C@H](C(=O)N[C@H](C(=O)O)c5cc(O)cc(O)c5-c5cc3ccc5O)[C@H](O[C@H]3C[C@@](C)(N)[C@@H](O)[C@@H](C)O3)c3cccc(c3)O4)O[C@@H](CO)[C@H](O)[C@H]2O)O[C@H](C)[C@@H]1O`: the MIC against Enterococcus faecium [1] was found to be 16; against Enterococcus faecalis [2], 8; with Enterococcus faecalis [3], 16; in the experiment with Enterococcus faecium [4] it was 8; with Staphylococcus aureus [5], 8; against Staphylococcus aureus [6] it was 16. In addition, the values for the MIC in experiment [7] and in experiment [8] were 4 and 8, respectively.

For the molecule `CN[C@H](CC(C)C)C(=O)N[C@H]1C(=O)N[C@@H](CC(N)=O)C(=O)N[C@H]2C(=O)N[C@H]3C(=O)N[C@H](C(=O)N[C@H](C(=O)O)c4cc(O)c(CNCc5ccc(-c6ccc(Cl)cc6)cc5)c(O)c4-c4cc3ccc4O)[C@H](O[C@H]3C[C@@](C)(N)[C@@H](O)[C@@H](C)O3)c3cccc(c3)Oc3cc2cc(c3O[C@@H]2O[C@@H](CO)[C@H](O)[C@@H](O)[C@@H]2O[C@H]2C[C@@](C)(N)[C@@H](O)[C@@H](C)O2)Oc2ccc(cc2Cl)[C@H]1O`, the MIC against Enterococcus faecium [1] came to 8; against Enterococcus faecalis [2], 1; against Enterococcus faecalis [3], 16; in the experiment with Enterococcus faecium [4] it was 1; with Staphylococcus aureus [5], 2; in the experiment on Staphylococcus aureus [6], 2. For the same molecule, the MIC in experiment [7] was found to be 0.5; in experiment [8] it was 0.25.

With `CN[C@H](CC(C)C)C(=O)N[C@H]1C(=O)N[C@@H](CC(N)=O)C(=O)N[C@H]2C(=O)N[C@H]3C(=O)N[C@H](C(=O)N[C@H](C(=O)NCc4ccc(-c5ccc(Cl)cc5)cc4)c4cc(O)cc(O)c4-c4cc3ccc4O)[C@H](O[C@H]3C[C@@](C)(N)[C@@H](O)[C@@H](C)O3)c3cccc(c3)Oc3cc2cc(c3O[C@@H]2O[C@@H](CO)[C@H](O)[C@@H](O)[C@@H]2O[C@H]2C[C@@](C)(N)[C@@H](O)[C@@H](C)O2)Oc2ccc(cc2Cl)[C@H]1O`, the MIC against Enterococcus faecium [1] is 4; against Enterococcus faecalis [2], 2; against Enterococcus faecalis [3], 4; in the experiment on Enterococcus faecium [4], 1; against Staphylococcus aureus [5] it was 4; with Staphylococcus aureus [6] it was 4. For the same molecule, the MIC in experiment [7] amounted to 2; in experiment [8] it was 1.

As for `CN[C@H](CC(C)C)C(=O)N[C@H]1C(=O)N[C@@H](CC(N)=O)C(=O)N[C@H]2C(=O)N[C@H]3C(=O)N[C@H](C(=O)N[C@H](C(=O)O)c4cc(O)cc(O)c4-c4cc3ccc4O)[C@H](O[C@H]3C[C@@](C)(N)[C@@H](O)[C@@H](C)O3)c3cccc(c3)Oc3cc2cc(c3O[C@@H]2O[C@@H](CO)[C@H](O)[C@@H](O)[C@@H]2O[C@H]2C[C@@](C)(NCc3ccc(-c4ccc(Cl)cc4)cc3)[C@@H](O)[C@@H](C)O2)Oc2ccc(cc2Cl)[C@H]1O`, the MIC against Enterococcus faecium [1] was 4; against Enterococcus faecalis [2], 4; against Enterococcus faecalis [3], 8; with Enterococcus faecium [4], 2; against Staphylococcus aureus [5], 4; with Staphylococcus aureus [6], 4. Also, the values for the MIC in experiment [7] and in experiment [8] were 2 and 4, respectively.
